Activity calls are given as the source filed them. No cut-off for these calls is given here.
Tests used:
[1] = Inhibition of cell proliferation in WEHI231 cell line after 48 hrs; assay type: functional, cell-based; details: Mus musculus, WEHI231, 48 h
Summary of the method: (§1)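 WEHI-231 cells in DMEM with 10% FBS and 50 µM β-mercaptoethanol are plated at 1 × 10⁵ viable cells/mL and dosed 24 h later (final DMSO 0.1%) for 48 h. Cells are triturated to single-cell suspension and counted on a Coulter counter. Counts are given as % of the DMSO control. Mean ± SEM of three independent experiments.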

[2] = target: Protein kinase C alpha type (Homo sapiens, UniProt P17252); assay: Displacement of [3H]PDBu from PKCalpha
Summary of the method: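 Competition with [3H]PDBu for binding to recombinant single isozyme PKC alpha in the presence of phosphatidylserine. ID50 is taken from a least-squares fit of a sigmoidal competition curve. Ki = ID50/(1 + L/Kd), where L is free [3H]PDBu at the ID50 and Kd is the [3H]PDBu dissociation constant. Mean ± standard error, three determinations.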

CHO [3] = assay: Translocation of PKCalpha from cytosol to membrane in CHO cells; assay type: functional, cell-based; details: Cricetulus griseus
Summary of the method: (§2)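 CHO cells in F12-K with 10% FBS are transfected with GFP-tagged PKC alpha or PKC delta. Live cells are imaged by confocal microscopy with 488 nm excitation, time-lapse every 30 s. Redistribution from cytosol to plasma and internal membranes is followed before and after ligand addition at 10 or 20 µM, over up to about 120 min. Three independent experiments.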

[4] = Stimulation of ERK phosphorylation in LNCaP cells after 30 min; assay type: functional, cell-based; details: Homo sapiens, 0.5 h
Summary of the method: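 LNCaP prostate cells in RPMI-1640 with 10% FBS, plated at about 60% confluency and treated 24 h later with a range of concentrations for 15 or 30 min. Cells were washed with PBS and total lysates run on 10% SDS-PAGE, blotted and probed with anti-phosphoERK. Band intensity was expressed relative to 100 nM PMA (= 100%). Approximate EC50 was read from the graph; mean ± SEM of three experiments.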

CHO [5] = assay: Translocation of PKCdelta from cytosol to membrane in CHO cells; assay type: functional, cell-based; details: Cricetulus griseus; summary of the method: as §2
[6] = Inhibition of cell proliferation in WEHI231 cell line at 10 uM after 48 hrs; assay type: functional; details: Mus musculus, WEHI231, 48 h; summary of the method: as §1
U-937 [7] = assay: Induction of attachment of U937 cells after 48 hrs; assay type: functional, cell-based; details: Homo sapiens; for EC50: U-937, 48 h
Summary of the method: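 U937 monocytes in RPMI-1640 with 10% FBS are plated at 1 × 10⁵ cells/mL and exposed (final DMSO 0.1%) for 48 h. Non-attached cells and attached cells (after trypsinization) are counted on a Coulter counter. Attached cells are expressed as % of total cells. Mean ± SEM of three independent experiments.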

[8] = Induction of IL6 secretion in WEHI231 cells at 30 uM after 6 hrs relative to 10 uM PMA; assay type: functional, Mus musculus; details: in the assay text read “10 nM PMA” for “10 uM PMA”
Summary of the method: (§3)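 WEHI-231 cells are grown in DMEM with 10% FBS and 50 µM β-mercaptoethanol. They are plated at 1 × 10⁵ viable cells/mL and dosed 24 h later (final DMSO 0.1%) for 6 or 24 h. IL-6 in the supernatant is measured by ELISA, one measurement per experiment. It is expressed as % of IL-6 induced by 10 nM PMA at 6 h.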

[9] = Induction of IL6 secretion in WEHI231 cells at 30 uM after 24 hrs relative to 10 uM PMA; assay type: functional, Mus musculus; details: in the assay text read “10 nM PMA” for “10 uM PMA”; summary of the method: as §3
LNCaP = assay: Stimulation of ERK phosphorylation in LNCaP cells at 10 uM after 30 min relative to PMA; assay type: cell-based; details: Homo sapiens
Summary of the method: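 LNCaP prostate cells in RPMI-1640 with 10% FBS are plated at about 60% confluency and treated 24 h later for 15 or 30 min. Cells are PBS-washed and lysed, and lysates go through 10% SDS-PAGE and immunoblotting with anti-phosphoERK. Phospho-ERK band intensity is expressed relative to 100 nM PMA (= 100%).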

CHO [10] = assay: Translocation of PKC from cytosol to membrane in CHO cells; assay type: functional, cell-based; details: Cricetulus griseus; summary of the method: as §2
U-937 [11] = assay: Reduction of PMA-induced attachment of U937 cells at 30 uM after 48 hrs; assay type: functional, cell-based; details: Homo sapiens
CHO [12] = assay: Translocation of PKCalpha from cytosol to membrane in CHO cells at 20 uM after 120 mins; assay type: functional, cell-based; details: Cricetulus griseus; summary of the method: as §2

Ki [2] [nM]	EC50 (U-937 [7]) [nM]	Compound	EC50 [1] [nM]	other results
5.23	–	C#Cc1ccc(C#Cc2ccc(C(=O)OCC3(CO)CC(=C(C)C)C(=O)O3)cc2)cc1 (centres undefined)	3000	Activity (CHO [3]): Active; EC50 [4]: 400 nM; Activity (CHO [5]): Active
18.3	–	CC(C)=C1CC(CO)(COC(=O)c2ccc(C#Cc3ccc(C#Cc4ccc(OCCOCCOCCOC(=O)N(CC(=O)OC(C)(C)C)CC(=O)OC(C)(C)C)cc4)cc3)cc2)OC1=O (centres undefined)	–	inhibition at 10 µM [6]: 35%; Activity (U-937 [7]): Active
127	–	COC(=O)COc1ccc(C#Cc2ccc(C#Cc3ccc(C#Cc4ccc(C(=O)OCC5(CO)CC(=C(C)C)C(=O)O5)cc4)cc3)cc2)cc1 (centres undefined)	–	–
15.8	–	COC(=O)COc1ccc(C#Cc2ccc(C#Cc3ccc(C(=O)OCC4(CO)CC(=C(C)C)C(=O)O4)cc3)cc2)cc1 (centres undefined)	–	–
52.7	1000	COC(=O)CCCCCCCCCCCCCCCOc1ccc(C#Cc2ccc(C#Cc3ccc(C(=O)OCC4(CO)CC(=C(C)C)C(=O)O4)cc3)cc2)cc1 (centres undefined)	3000	Activity (LNCaP): Active
5.88	260	COc1ccc(C#Cc2ccc(C#Cc3ccc(C(=O)OCC4(CO)CC(=C(C)C)C(=O)O4)cc3)cc2)cc1 (centres undefined)	430	–
1390	–	CC(C)=C1CC(CO)(COC(=O)c2ccc(C#Cc3ccc(C#Cc4ccc(OCCOCCOCCOC(=O)N(CC(=O)O)CC(=O)O)cc4)cc3)cc2)OC1=O (centres undefined)	–	Activity (CHO [10]): Active
11.6	250	C#Cc1ccc(C#Cc2ccc(C#Cc3ccc(C(=O)OCC4(CO)CC(=C(C)C)C(=O)O4)cc3)cc2)cc1 (centres undefined)	400	Activity (U-937 [11]): Active; Activity (CHO [12]): Active
111	–	CC(C)=C1CC(CO)(COC(=O)c2ccc(C#Cc3ccc(C#Cc4ccc(OCCOCCOCCN(CC(=O)OC(C)(C)C)CC(=O)OC(C)(C)C)cc4)cc3)cc2)OC1=O (centres undefined)	–	–

Compound	Ki [2] [nM]	EC50 (U-937 [7]) [nM]	EC50 [1] [nM]	other results
CCCCCCCCCCCCCC(=O)O[C@@H]1[C@@H](C)[C@@]2(O)[C@@H](C=C(CO)C[C@]3(O)C(=O)C(C)=C[C@@H]23)[C@@H]2C(C)(C)[C@]12OC(C)=O [PHORBOL MYRISTATE ACETATE]	–	0.45	0.85	–
CCCCCCCCCC(=O)OCC1(CO)CC(=C(C)C)C(=O)O1 (centres undefined)	15.9	–	–	Activity (CHO [3]): Active; Activity [8]: 80%; EC50 [4]: 3000 nM; Activity (CHO [5]): Active; Activity (U-937 [7]): inactive; Activity [9]: 25%

Source: ChEMBL document CHEMBL1142858, “Conformationally constrained analogues of diacylglycerol (DAG). 27. Modulation of membrane translocation of protein kinase C (PKC) isozymes alpha and delta by diacylglycerol lactones (DAG-lactones) containing rigid-rod acyl groups” (J Med Chem, 2007)
